Activity calls are given as the source filed them. The rule behind the calls is not given here.
Columns and labels:
[1] = Cytotoxicity against human MT4 cells by MTT assay; format: cell-based
Outline: (§1)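 Uninfected cells grown at 37 °C, 5% CO2, in RPMI 1640 with 10% FCS, penicillin, streptomycin and glutamine, were incubated with a range of compound concentrations (up to 200 μM), run alongside the 5-day antiviral assay. Viability was read as MTT reduction to formazan by OD at 540 nm. CC50 was taken from a median effect plot of the dose-effect data.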

[2] = tested on: Human immunodeficiency virus 1; test: Antiviral activity against HIV1 3B in human MT4 cells assessed as RT activity after 5 days by single passage assay; format: functional, organism-based; conditions: Human immunodeficiency virus 1, 3B, MT4, 120 h
Outline: (§2)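 MT-4 cells kept in RPMI 1640 with 10% FCS, penicillin, streptomycin and glutamine at 37 °C, 5% CO2. Infected with HIV-1 IIIB at 5 TCID50, 30 min adsorption, washed, resuspended at 10^5 cells/mL with serial compound dilutions. After 5 days, RT activity in the medium was measured. IC50 came from a median-effect plot. AZT was the positive control. Run twice.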

[3] = Cytotoxicity against human CEM-SS cells by MTT assay; format: cell-based; outline: as §1
[4] = tested on: Human immunodeficiency virus 1; test: Antiviral activity against HIV1 LAI in human CEM-SS cells assessed as RT activity after 4 to 8 serial passages with uninfected cells by serial passage experiment; format: functional, organism-based
Outline: (§3)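 HIV-1 LAI at multiplicity 0.01 added to 2.5×10^5 CEM-SS cells in RPMI, 4 h at 37 °C. Cells washed twice in PBS, resuspended in 1 mL medium with or without analogue at 200 μM (100 μM where cytotoxicity required). Every 4 days an equal supernatant volume went to fresh CEM-SS cells, for eight cycles. RT activity in supernatants read at each passage.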

[5] = tested on: Human immunodeficiency virus 1; test: Antiviral activity against HIV1 LAI in human CEM-SS cells assessed as RT activity after 5 days by single passage assay; format: functional, organism-based; conditions: Human immunodeficiency virus 1, LAI, 120 h
Outline: as §2, with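 “CEM-SS cells” for “MT-4 cells”, “HIV-1 LAI” for “HIV-1 IIIB”, “at 20” for “at 5”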

[6] = tested on: Human immunodeficiency virus 1; test: Induction of mutation in HIV1 LAI in human CEM-SS cells after 7 passages with uninfected cells; format: functional, organism-based
[7] = tested on: Human immunodeficiency virus 1; test: Antiviral activity against HIV1 LAI in human CEM-SS cells assessed as RT activity after 4 serial passages with uninfected cells by serial passage experiment; format: functional, organism-based; outline: as §3
[8] = tested on: Human immunodeficiency virus 1; test: Antiviral activity against HIV1 LAI in human CEM-SS cells assessed as RT activity after 8 serial passages with uninfected cells by serial passage experiment; format: functional, organism-based; outline: as §3

Cc1cn([C@H]2C[C@H](N=[N+]=[N-])[C@@H](CO)O2)c(=O)[nH]c1=O [ZIDOVUDINE]
CC50 [1]: > 1 µM | IC50 [2]: 0.018 µM | CC50 [3]: > 1 µM

NC(=O)c1cn([C@H]2C[C@H](O)[C@@H](CO)O2)c(=O)[nH]c1=O
CC50 [1]: > 200 µM | Activity [4]: Active | IC50 [5]: > 200 µM | IC50 [2]: > 200 µM | Activity [6]: inactive | CC50 [3]: > 200 µM | Activity [7]: inactive

NC(=O)Cc1cn([C@H]2C[C@H](O)[C@@H](CO)O2)c(=O)nc1N
CC50 [1]: > 200 µM | IC50 [5]: > 200 µM | IC50 [2]: > 200 µM | CC50 [3]: > 200 µM

Nc1nc(=O)n([C@H]2C[C@H](O)[C@@H](CO)O2)cc1CO
CC50 [1]: > 200 µM | Activity [4]: Active | IC50 [5]: 24 µM | IC50 [2]: > 200 µM | CC50 [3]: > 200 µM | Activity [7]: inactive

NC(=O)c1cn([C@H]2C[C@H](O)[C@@H](CO)O2)c(=O)nc1N
CC50 [1]: > 200 µM | IC50 [5]: > 200 µM | IC50 [2]: > 200 µM | CC50 [3]: > 200 µM

NC(=O)Cc1cn([C@H]2C[C@H](O)[C@@H](CO)O2)c(=O)[nH]c1=O
CC50 [1]: > 200 µM | Activity [4]: Active | IC50 [5]: > 200 µM | IC50 [2]: > 200 µM | Activity [6]: inactive | Activity [8]: Active | CC50 [3]: > 200 µM | Activity [7]: inactive

O=c1[nH]c(=O)n([C@H]2C[C@H](O)[C@@H](CO)O2)cc1O
CC50 [1]: > 200 µM | IC50 [5]: > 200 µM | IC50 [2]: > 200 µM | CC50 [3]: > 200 µM

O=c1[nH]c(=O)n([C@H]2C[C@H](O)[C@@H](CO)O2)cc1CO
CC50 [1]: 130 µM | Activity [4]: Active | IC50 [5]: 30 µM | IC50 [2]: > 130 µM | Activity [8]: Active | CC50 [3]: 120 µM | Activity [7]: inactive

NC(=O)Cn1c(=O)ccn([C@H]2C[C@H](O)[C@@H](CO)O2)c1=O
CC50 [1]: > 200 µM | IC50 [5]: > 200 µM | IC50 [2]: > 200 µM | CC50 [3]: > 200 µM
